{"source": "ChEMBL document CHEMBL3046036", "about": "“Bioactivity of the fungal metabolite (8R,16R)-(-)-pyrenophorin on graminaceous plants” (J Agric Food Chem, 2005)", "key": {"Hordeum vulgare [1]": {"tested_on": "Hordeum vulgare", "assay": "Effect on chlorophyll content in Hordeum vulgare (barley) assessed as chlorophyll dissipation rate at 20 degC and 12 hr photoperiod at 320 uM relative to control", "type": "ADME, organism-based", "details": "in vivo", "method_in_brief": "(§1)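 Leaf sections were treated with 320 µM metabolite and incubated in the dark at 20 °C, with 16 tubes per treatment. Every 12 h, segments from one tube were split into four tubes and extracted in DMSO at 65 °C for 30 min. Extracts were read at A665, tissue was dried at 105 °C and weighed, and chlorophyll was expressed as A665 per g dry weight.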"}, "Triticum aestivum [2]": {"tested_on": "Triticum aestivum", "assay": "Effect on chlorophyll content in Triticum aestivum (wheat) assessed as chlorophyll dissipation rate at 20 degC and 12 hr photoperiod at 320 uM relative to control", "type": "ADME, organism-based", "details": "in vivo", "method_in_brief": "as §1"}, "Avena sativa [3]": {"tested_on": "Avena sativa", "assay": "Effect on chlorophyll content in Avena sativa assessed as chlorophyll dissipation rate at 20 degC and 12 hr photoperiod at 320 uM relative to control", "type": "ADME, organism-based", "details": "in vivo", "method_in_brief": "as §1"}, "Avena fatua [4]": {"tested_on": "Avena fatua", "assay": "Effect on chlorophyll content in Avena fatua assessed as chlorophyll dissipation rate at 20 degC and […] at 320 uM relative to control", "type": "ADME, organism-based", "details": "in vivo", "method_in_brief": "as §1"}, "Avena sterilis [5]": {"tested_on": "Avena sterilis", "assay": "Effect on chlorophyll content in Avena sterilis assessed as chlorophyll dissipation rate at 20 degC and […] at 320 uM relative to control", "type": "ADME, organism-based", "details": "in vivo", "method_in_brief": "as §1"}, "Hordeum vulgare [6]": {"tested_on": "Hordeum vulgare", "assay": "Phytotoxicity against Hordeum vulgare (barley) root growth at 20 degC and 12 hr photoperiod at 1000 uM", "type": "organism-based", "details": "in vivo"}, "Triticum aestivum [7]": {"tested_on": "Triticum aestivum", "assay": "Phytotoxicity against Triticum aestivum (wheat) root growth at 20 degC and 12 hr photoperiod at 1000 uM", "type": "organism-based", "details": "in vivo"}, "Avena sativa [8]": {"tested_on": "Avena sativa", "assay": "Phytotoxicity against Avena sativa root growth at 20 degC and 12 hr photoperiod at 1000 uM", "type": "organism-based", "details": "in vivo"}, "Avena fatua [9]": {"tested_on": "Avena fatua", "assay": "Phytotoxicity against Avena fatua root growth at 20 degC and 12 hr photoperiod at 1000 uM", "type": "organism-based", "details": "in vivo"}, "Avena sterilis [10]": {"tested_on": "Avena sterilis", "assay": "Phytotoxicity against Avena sterilis root growth at 20 degC and 12 hr photoperiod at 1000 uM", "type": "organism-based", "details": "in vivo"}, "Hordeum vulgare [11]": {"tested_on": "Hordeum vulgare", "assay": "Inhibition of Hordeum vulgare (barley) root growth at 20 degC and 12 hr photoperiod at > 51 uM", "type": "functional, organism-based", "method_in_brief": "(§2)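 Pregerminated seeds were exposed in tubes to aqueous metabolite and kept in a growth chamber at 20 °C with a 12-h photoperiod. Main root length was measured after 120 h.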"}, "Triticum aestivum [12]": {"tested_on": "Triticum aestivum", "assay": "Inhibition of Triticum aestivum (wheat) root growth at 20 degC and 12 hr photoperiod at > 51 uM", "type": "functional, organism-based"}, "Avena sativa [13]": {"tested_on": "Avena sativa", "assay": "Inhibition of Avena sativa root growth at 20 degC and 12 hr photoperiod at > 51 uM", "type": "functional, organism-based", "method_in_brief": "as §2"}, "Avena fatua [14]": {"tested_on": "Avena fatua", "assay": "Inhibition of Avena fatua root growth at 20 degC and 12 hr photoperiod at > 51 uM", "type": "functional, organism-based", "method_in_brief": "as §2"}, "Avena sterilis [15]": {"tested_on": "Avena sterilis", "assay": "Inhibition of Avena sterilis root growth at 20 degC and 12 hr photoperiod at > 51 uM", "type": "functional, organism-based", "method_in_brief": "as §2"}, "Hordeum vulgare [16]": {"tested_on": "Hordeum vulgare", "assay": "Inhibition of Hordeum vulgare (barley) root growth at 20 degC and 12 hr photoperiod at 31 to 50 uM", "type": "functional, organism-based", "method_in_brief": "as §2"}, "Triticum aestivum [17]": {"tested_on": "Triticum aestivum", "assay": "Inhibition of Triticum aestivum (wheat) root growth at 20 degC and 12 hr photoperiod at 31 to 50 uM", "type": "functional, organism-based"}, "Avena sativa [18]": {"tested_on": "Avena sativa", "assay": "Inhibition of Avena sativa root growth at 20 degC and 12 hr photoperiod at 31 to 50 uM", "type": "functional, organism-based", "method_in_brief": "as §2"}, "Avena fatua [19]": {"tested_on": "Avena fatua", "assay": "Inhibition of Avena fatua root growth at 20 degC and 12 hr photoperiod at 31 to 50 uM", "type": "functional, organism-based", "method_in_brief": "as §2"}, "Hordeum vulgare [20]": {"tested_on": "Hordeum vulgare", "assay": "Enhancement of Hordeum vulgare (barley) root growth at 20 degC and 12 hr photoperiod at 10 to 30 uM", "type": "functional, organism-based", "method_in_brief": "as §2"}, "Avena sterilis [21]": {"tested_on": "Avena sterilis", "assay": "Inhibition of Avena sterilis root growth at 20 degC and 12 hr photoperiod at 31 to 50 uM", "type": "functional, organism-based", "method_in_brief": "as §2"}, "Triticum aestivum [22]": {"tested_on": "Triticum aestivum", "assay": "Enhancement of Triticum aestivum (wheat) root growth at 20 degC and 12 hr photoperiod at 10 to 30 uM", "type": "functional, organism-based", "method_in_brief": "as §2"}, "Avena sativa [23]": {"tested_on": "Avena sativa", "assay": "Enhancement of Avena sativa root growth at 20 degC and 12 hr photoperiod at 10 to 30 uM", "type": "functional, organism-based", "method_in_brief": "as §2"}, "Avena fatua [24]": {"tested_on": "Avena fatua", "assay": "Enhancement of Avena fatua root growth at 20 degC and 12 hr photoperiod at 10 to 30 uM", "type": "functional, organism-based", "method_in_brief": "as §2"}, "Avena sterilis [25]": {"tested_on": "Avena sterilis", "assay": "Enhancement of Avena sterilis root growth at 20 degC and 12 hr photoperiod at 10 to 30 uM", "type": "functional, organism-based", "method_in_brief": "as §2"}, "Hordeum vulgare [26]": {"tested_on": "Hordeum vulgare", "assay": "Inhibition of Hordeum vulgare (barley) seed germination at 20 degC at 640 uM (reference value: 0%)", "type": "functional"}, "Hordeum vulgare [27]": {"tested_on": "Hordeum vulgare", "assay": "Inhibition of Hordeum vulgare (barley) seed germination at 20 degC at 200 uM (reference value: 0%)", "type": "functional"}, "Hordeum vulgare [28]": {"tested_on": "Hordeum vulgare", "assay": "Inhibition of Hordeum vulgare (barley) seed germination at 20 degC at 320 uM (reference value: 0%)", "type": "functional"}, "Hordeum vulgare [29]": {"tested_on": "Hordeum vulgare", "assay": "Inhibition of Hordeum vulgare (barley) seed germination at 20 degC at 100 uM (reference value: 0%)", "type": "functional"}, "Hordeum vulgare [30]": {"tested_on": "Hordeum vulgare", "assay": "Inhibition of Hordeum vulgare (barley) seed germination at 20 degC at 90 uM (reference value: 0%)", "type": "functional"}, "Hordeum vulgare [31]": {"tested_on": "Hordeum vulgare", "assay": "Inhibition of Hordeum vulgare (barley) seed germination at 20 degC at 80 uM (reference value: 0%)", "type": "functional"}, "Hordeum vulgare [32]": {"tested_on": "Hordeum vulgare", "assay": "Inhibition of Hordeum vulgare (barley) seed germination at 20 degC at 70 uM (reference value: 0%)", "type": "functional"}, "Hordeum vulgare [33]": {"tested_on": "Hordeum vulgare", "assay": "Inhibition of Hordeum vulgare (barley) seed germination at 20 degC at 60 uM (reference value: 0%)", "type": "functional"}, "Hordeum vulgare [34]": {"tested_on": "Hordeum vulgare", "assay": "Inhibition of Hordeum vulgare (barley) seed germination at 20 degC at 10 to 50 uM (reference value: 0%)", "type": "functional"}, "Triticum aestivum [35]": {"tested_on": "Triticum aestivum", "assay": "Inhibition of Triticum aestivum (wheat) seed germination at 20 degC at 640 uM (reference value: 0%)", "type": "functional"}}, "note": "Active and inactive are the calls of the source. The calls are words filed in the database; no cut-off is given here.", "data": [{"compound": "C[C@@H]1CCC(=O)/C=C/C(=O)O[C@H](C)CCC(=O)/C=C/C(=O)O1", "note": "[(8R,16R)-(-)-pyrenophorin]", "values": [{"measurement": "Ratio", "setting": "Hordeum vulgare [1]", "result": 1.4}, {"measurement": "Ratio", "setting": "Triticum aestivum [2]", "result": 1.4}, {"measurement": "Ratio", "setting": "Avena sativa [3]", "result": 1.4}, {"measurement": "Ratio", "setting": "Avena fatua [4]", "result": 1.4}, {"measurement": "Ratio", "setting": "Avena sterilis [5]", "result": 1.4}, {"measurement": "Activity", "setting": "Hordeum vulgare [6]", "result": "Non-toxic"}, {"measurement": "Activity", "setting": "Triticum aestivum [7]", "result": "Non-toxic"}, {"measurement": "Activity", "setting": "Avena sativa [8]", "result": "Non-toxic"}, {"measurement": "Activity", "setting": "Avena fatua [9]", "result": "Non-toxic"}, {"measurement": "Activity", "setting": "Avena sterilis [10]", "result": "Non-toxic"}, {"measurement": "inhibition", "setting": "Hordeum vulgare [11]", "result": "Active"}, {"measurement": "inhibition", "setting": "Triticum aestivum [12]", "result": "Active"}, {"measurement": "inhibition", "setting": "Avena sativa [13]", "result": "Active"}, {"measurement": "inhibition", "setting": "Avena fatua [14]", "result": "Active"}, {"measurement": "inhibition", "setting": "Avena sterilis [15]", "result": "Active"}, {"measurement": "inhibition", "setting": "Hordeum vulgare [16]", "result": "inactive"}, {"measurement": "inhibition", "setting": "Triticum aestivum [17]", "result": "inactive"}, {"measurement": "inhibition", "setting": "Avena sativa [18]", "result": "inactive"}, {"measurement": "inhibition", "setting": "Avena fatua [19]", "result": "inactive"}, {"measurement": "Activity", "setting": "Hordeum vulgare [20]", "result": "Active"}, {"measurement": "inhibition", "setting": "Avena sterilis [21]", "result": "inactive"}, {"measurement": "Activity", "setting": "Triticum aestivum [22]", "result": "Active"}, {"measurement": "Activity", "setting": "Avena sativa [23]", "result": "Active"}, {"measurement": "Activity", "setting": "Avena fatua [24]", "result": "Active"}, {"measurement": "Activity", "setting": "Avena sterilis [25]", "result": "Active"}, {"measurement": "inhibition at 640 µM", "setting": "Hordeum vulgare [26]", "result": 100, "unit": "%"}, {"measurement": "inhibition at 200 µM", "setting": "Hordeum vulgare [27]", "result": 99, "unit": "%"}, {"measurement": "inhibition at 320 µM", "setting": "Hordeum vulgare [28]", "result": 100, "unit": "%"}, {"measurement": "inhibition at 100 µM", "setting": "Hordeum vulgare [29]", "result": 95.4, "unit": "%"}, {"measurement": "inhibition at 90 µM", "setting": "Hordeum vulgare [30]", "result": 88.2, "unit": "%"}, {"measurement": "inhibition at 80 µM", "setting": "Hordeum vulgare [31]", "result": 87.7, "unit": "%"}, {"measurement": "inhibition at 70 µM", "setting": "Hordeum vulgare [32]", "result": 67.5, "unit": "%"}, {"measurement": "inhibition at 60 µM", "setting": "Hordeum vulgare [33]", "result": 10.1, "unit": "%"}, {"measurement": "inhibition (INH)", "setting": "Hordeum vulgare [34]", "result": 0, "unit": "%"}, {"measurement": "inhibition at 640 µM", "setting": "Triticum aestivum [35]", "result": 100, "unit": "%"}]}]}
